In ChEMBL document CHEMBL2321820, “Discovery of HSD-621 as a Potential Agent for the Treatment of Type 2 Diabetes” (ACS Med Chem Lett, 2013):

Columns and labels:
Mus musculus [1] = species: Mus musculus; test: Toxicity in C57B6 DIO mouse assessed as elevation of alanine aminotransferase at 0.3 mg/g of food after 31 days; format: organism-based; conditions: in vivo, po, 744 h
Mus musculus [2] = species: Mus musculus; test: Toxicity in C57B6 DIO mouse assessed as reduction of food intake at 0.3 mg/g of food after 31 days; format: organism-based; conditions: in vivo, po, 744 h
Mus musculus [3] = species: Mus musculus; test: Antidiabetic activity in C57B6 DIO mouse assessed as reduction in fasting insulin level at 0.3 mg/g of food after 31 days by HPLC analysis relative to untreated control; format: functional; design: scale not given: the % may be the effect or the level left
In short: (§1)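 Male C57B6 mice, 5.5–7 months old, kept on a 35.5% fat diet for 4 months. Compound was mixed into food at 0.3 mg drug/g food for 31 days. Controls received diet 12492. Glucose and insulin were measured fed and fasting.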

Mus musculus [4] = species: Mus musculus; test: Antidiabetic activity in C57B6 DIO mouse assessed as reduction in fed insulin level at 0.3 mg/g of food after 31 days by HPLC analysis relative to untreated control; format: functional; design: scale not given: the % may be the effect or the level left; in short: as §1
[5] = biological target: T1, Peroxisome proliferator-activated receptor delta (Homo sapiens, UniProt Q03181); test: Inhibition of PPARbeta (unknown origin)
T1 sequence (Q03181 whole entry): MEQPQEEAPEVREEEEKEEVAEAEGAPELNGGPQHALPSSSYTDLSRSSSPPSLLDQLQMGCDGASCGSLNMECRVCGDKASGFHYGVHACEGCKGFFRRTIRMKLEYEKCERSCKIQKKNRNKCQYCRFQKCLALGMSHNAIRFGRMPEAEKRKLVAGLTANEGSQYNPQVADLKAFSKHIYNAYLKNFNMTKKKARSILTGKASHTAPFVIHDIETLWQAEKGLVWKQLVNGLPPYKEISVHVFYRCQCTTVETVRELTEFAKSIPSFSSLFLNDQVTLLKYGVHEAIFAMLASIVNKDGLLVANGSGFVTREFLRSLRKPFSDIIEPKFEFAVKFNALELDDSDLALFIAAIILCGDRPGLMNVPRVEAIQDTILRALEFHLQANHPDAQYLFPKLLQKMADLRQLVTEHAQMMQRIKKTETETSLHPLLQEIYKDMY

Canis familiaris = test: Toxicity in dog at 100 to 1000 mg/kg; format: organism-based, Canis lupus familiaris; design: dose 100-1000 mg/kg; conditions: in vivo
In short: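 Dogs were dosed at 100, 300 and 1000 mg/kg in a 14-day safety assessment and metabolism study.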

Salmonella typhimurium = test: Genotoxicity in Salmonella typhimurium by Ames test; format: toxicity, organism-based; conditions: salmonella enterica subsp. enterica serovar typhimurium
[6] = biological target: Voltage-gated inwardly rectifying potassium channel KCNH2 (Homo sapiens, UniProt Q12809); test: Activity at human ERG at 33 uM
[7] = Oral bioavailability in Sprague-Dawley rat at 10 mg/kg; format: ADME, organism-based; conditions: in vivo
In short: (§2)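 SD rats received 2 mg/kg iv in 50% DMSO/50% PEG200, or 10 mg/kg po in 2% Tween/0.5% methyl cellulose in water. PK parameters come from each route.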

[8] = Oral bioavailability in C57B6 mouse at 10 mg/kg; format: ADME, organism-based; conditions: in vivo
In short: (§3)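 Male C57B6 mice. IV dose of 2 mg/kg in 50% DMSO/50% PEG200. Oral dose of 10 mg/kg in 2% Tween/0.5% methyl cellulose in water. Values are PK parameters from the iv and po arms.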

[9] = Half life in C57B6 mouse at 10 mg/kg, po; format: ADME, organism-based; design: dose 10 mg/kg, route oral; conditions: in vivo; in short: as §3
[10] = AUC in Sprague-Dawley rat at 10 mg/kg, po; format: ADME, organism-based; design: dose 10 mg/kg, route oral; conditions: plasma; in short: as §2
[11] = AUC in C57B6 mouse at 10 mg/kg, po; format: ADME, organism-based; design: dose 10 mg/kg, route oral; conditions: plasma; in short: as §3
[12] = Tmax in C57B6 mouse at 10 mg/kg, po; format: ADME, organism-based; design: dose 10 mg/kg, route oral; conditions: in vivo; in short: as §3
[13] = Cmax in Sprague-Dawley rat at 10 mg/kg, po; format: ADME, organism-based; design: dose 10 mg/kg, route oral; conditions: in vivo; in short: as §2
[14] = Half life in Beagle dog at 2 mg/kg, iv; format: ADME, organism-based, Canis lupus familiaris; design: dose 2 mg/kg, route intravenous; conditions: in vivo
In short: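 Male dogs were given 2 mg/kg intravenously in 50% DMSO/50% PEG200.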

[15] = Half life in C57B6 mouse at 2 mg/kg, iv; format: ADME, organism-based; design: dose 2 mg/kg, route intravenous; conditions: in vivo; in short: as §3
[16] = AUC in Sprague-Dawley rat at 2 mg/kg, iv; format: ADME, organism-based; design: dose 2 mg/kg, route intravenous; conditions: plasma; in short: as §2
[17] = Volume of distribution at steady state in Sprague-Dawley rat at 2 mg/kg, iv; format: ADME, organism-based; design: dose 2 mg/kg, route intravenous; conditions: in vivo, read-out: Vdss
In short: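 Sprague-Dawley rats given a single iv dose of 2 mg/kg in 50% DMSO/50% PEG200. A separate oral arm received 10 mg/kg in 2% Tween/0.5% methyl cellulose in water.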

[18] = Volume of distribution at steady state in C57B6 mouse at 2 mg/kg, iv; format: ADME, organism-based; design: dose 2 mg/kg, route intravenous; conditions: in vivo, read-out: Vdss; in short: as §3
[19] = Clearance in Sprague-Dawley rat at 2 mg/kg, iv; format: ADME, organism-based; design: dose 2 mg/kg, route intravenous; conditions: in vivo; in short: as §2
[20] = Clearance in C57B6 mouse at 2 mg/kg, iv; format: ADME, organism-based; design: dose 2 mg/kg, route intravenous; conditions: in vivo; in short: as §3
[21] = Half life in rat liver microsomes; format: ADME, Microsome
Mus musculus [22] = test: Ex vivo inhibition of 11beta-HSD1 in C57B16 mouse epididymal fat assessed as conversion of [3H]-cortisone to [3H]-cortisol at 10 mg/kg, po after 5 hrs by HPLC analysis relative to vehicle-treated control; format: functional
In short: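 Mice were dosed orally at 10 mg/kg. Epididymal fat was collected 5 h after dosing for the ex vivo readout.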

[23] = biological target: T2, 11-beta-hydroxysteroid dehydrogenase 1 (Mus musculus, UniProt P50172); test: Inhibition of mouse 11beta-HSD1 expressed in CHO cells […] incubated for 30 mins prior to substrate addition measured after 120 mins by chemiluminescence assay in presence of 10% human serum; format: cell-based
In short: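 Cell-based assay with 10% (v/v) human serum in the culture medium. Run in duplicate, with 11-point 2-fold dilutions giving the IC50. Lower threshold was 10 nM.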

[24] = biological target: T2, 11-beta-hydroxysteroid dehydrogenase 1; test: Inhibition of mouse 11beta-HSD1 expressed in CHO cells […] incubated for 30 mins prior to substrate addition measured after 120 mins by chemiluminescence assay; format: cell-based
In short: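 Cell-based assay run in duplicate. Compounds were tested as 11-point 2-fold dilutions, and IC50 was derived. Lower assay threshold was 10 nM.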

[25] = Half life in human liver microsomes; format: ADME, Microsome
[26] = AUC in Beagle dog at 5 mg/kg, po; conditions: plasma
[27] = Half life in Beagle dog at 5 mg/kg, po; conditions: in vivo

T2 sequence (P50172 whole entry): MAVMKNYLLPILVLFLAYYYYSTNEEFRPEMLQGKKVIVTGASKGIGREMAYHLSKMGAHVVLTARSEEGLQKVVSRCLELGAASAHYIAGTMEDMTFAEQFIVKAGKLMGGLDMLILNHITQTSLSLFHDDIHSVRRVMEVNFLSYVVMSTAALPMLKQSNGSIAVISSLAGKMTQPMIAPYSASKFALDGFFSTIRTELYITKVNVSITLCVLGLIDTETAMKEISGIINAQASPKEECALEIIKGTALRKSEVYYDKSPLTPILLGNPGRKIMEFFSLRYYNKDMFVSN
Voltage-gated inwardly rectifying potassium channel KCNH2, sequence (Q12809 whole entry): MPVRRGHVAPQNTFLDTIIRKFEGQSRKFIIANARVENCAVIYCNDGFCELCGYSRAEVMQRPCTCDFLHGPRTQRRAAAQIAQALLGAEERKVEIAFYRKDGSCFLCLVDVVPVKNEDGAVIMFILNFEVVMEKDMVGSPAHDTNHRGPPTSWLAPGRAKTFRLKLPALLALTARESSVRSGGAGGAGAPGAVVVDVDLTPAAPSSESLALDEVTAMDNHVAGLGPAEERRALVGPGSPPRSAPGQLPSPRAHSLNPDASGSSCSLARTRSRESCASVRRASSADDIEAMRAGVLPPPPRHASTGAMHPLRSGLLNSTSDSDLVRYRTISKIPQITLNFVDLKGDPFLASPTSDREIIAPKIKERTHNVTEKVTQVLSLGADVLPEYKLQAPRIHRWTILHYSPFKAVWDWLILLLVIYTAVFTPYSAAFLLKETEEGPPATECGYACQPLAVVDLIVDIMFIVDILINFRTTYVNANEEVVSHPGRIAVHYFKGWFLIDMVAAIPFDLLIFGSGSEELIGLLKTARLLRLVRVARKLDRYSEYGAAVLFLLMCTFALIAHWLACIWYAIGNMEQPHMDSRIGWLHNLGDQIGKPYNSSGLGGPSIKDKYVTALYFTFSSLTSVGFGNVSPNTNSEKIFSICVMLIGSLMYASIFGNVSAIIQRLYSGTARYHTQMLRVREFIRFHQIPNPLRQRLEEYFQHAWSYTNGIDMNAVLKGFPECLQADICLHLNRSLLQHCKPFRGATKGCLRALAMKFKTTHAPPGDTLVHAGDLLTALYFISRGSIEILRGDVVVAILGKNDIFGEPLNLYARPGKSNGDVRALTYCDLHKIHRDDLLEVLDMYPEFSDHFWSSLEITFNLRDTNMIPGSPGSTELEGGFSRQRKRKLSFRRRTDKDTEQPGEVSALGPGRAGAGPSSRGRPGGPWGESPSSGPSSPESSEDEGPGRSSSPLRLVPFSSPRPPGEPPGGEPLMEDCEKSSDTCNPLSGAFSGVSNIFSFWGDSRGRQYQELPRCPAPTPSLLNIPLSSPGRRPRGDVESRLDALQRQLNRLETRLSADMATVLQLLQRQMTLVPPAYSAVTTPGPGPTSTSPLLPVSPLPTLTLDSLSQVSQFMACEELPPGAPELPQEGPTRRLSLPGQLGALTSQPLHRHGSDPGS

IC50 [5]: > 100 µM
bioavailability [7]: 61%
bioavailability [8]: 67%
half-life [9]: 288 min
AUC [10]: 6540 ng·h/mL
AUC [11]: 11700 ng·h/mL
Tmax [12]: 2 h
Cmax [13]: 656 ng/mL
half-life [14]: 1220 min
half-life [15]: 366 min
AUC [16]: 4310 ng·h/mL
Vd [17]: 3.8 L/kg
Vd [18]: 4.2 L/kg
clearance [19]: 8 mL/min/kg
clearance [20]: 9 mL/min/kg
half-life [21]: > 30 min
IC50 [23]: 10 nM
IC50 [24]: 10 nM
half-life [25]: > 30 min
AUC [26]: 43500 ng·h/mL
half-life [27]: 1030 min
Structure (SMILES): C[C@@H]1CN(c2ccc(F)cc2C(F)(F)F)CCN1S(=O)(=O)c1ccc([C@@](O)(C(N)=O)C(F)(F)F)s1
Activity (Mus musculus [1]): Non-toxic
Activity (Mus musculus [2]): Non-toxic
Activity (Mus musculus [3]): 33%
Activity (Mus musculus [4]): 44%
Activity (Canis familiaris): Non-toxic
Activity (Salmonella typhimurium): Non-toxic
Activity [6]: Not Active
inhibition in vivo at 10 mg/kg (Mus musculus [22]): 75%
